Results from ChEMBL document CHEMBL1133628, “Nonnucleoside human cytomegalovirus inhibitors: synthesis and antiviral evaluation of (chlorophenylmethyl)benzothiadiazine dioxide derivatives” (J Med Chem, 2000).

The compounds below were run on Human betaherpesvirus 5 (assay: concentration required to reduce virus HCMV (C)plaque formation by 50%). Settings: not given.
Assay type: functional, organism-based
Outline: (§1)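 Wild-type HCMV clinical isolates from patients (congenital infection, mononucleosis, AIDS, bone marrow transplant) tested in confluent HEL fibroblasts. IC50 taken as the concentration reducing virus plaque formation by 50%; assays in duplicate.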

| Compound | IC50 [µM] |
| --- | --- |
| Nc1nc2c(ncn2COC(CO)CO)c(=O)[nH]1 [GANCICLOVIR] | 6.2 |

Each compound was assayed on HEL (assay: Inhibition of cell growth in HEL cells.). Settings: Homo sapiens.
Assay type: functional
Outline: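 HEL fibroblasts seeded at 5×10^3 cells/well and left to proliferate 24 h, then given compound dilutions in duplicate. Incubated 3 days at 37 °C, 5% CO2; cells counted with a Coulter counter. CC50 is the concentration reducing cell growth by 50%.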

| Compound | CC50 [µM] |
| --- | --- |
| O=S1(=O)N=C(OCc2ccccc2)c2ccccc2N1Cc1ccccc1 | > 200 |
| O=C1c2ccccc2N(Cc2cccc(Cl)c2)S(=O)(=O)N1Cc1ccccc1 | > 200 |
| O=C1c2ccccc2N(Cc2ccccc2Cl)S(=O)(=O)N1Cc1ccccc1 | 88 |
| O=C1c2ccccc2N(COCc2ccccc2)S(=O)(=O)N1COCc1ccccc1 | 130 |
| Nc1nc2c(ncn2COC(CO)CO)c(=O)[nH]1 [GANCICLOVIR] | 394 |

Each compound was assayed on Human immunodeficiency virus 2 (assay: In vitro inhibition of HIV-2(ROD) cytopathicity in CEM cells.). Settings: Human immunodeficiency virus 2, CCRF-CEM.
Assay type: functional, organism-based
Outline: (§2)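 CEM cells at 4×10^5 cells/mL infected with HIV-1 IIIB or HIV-2 ROD (stocks from MT-4 supernatants) at ~100 CCID50/mL, then immediately mixed with compound dilutions. Giant cell formation scored microscopically after 4 days; EC50 is the concentration inhibiting it by 50%. Triplicate assays.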

| Compound | EC50 [µM] |
| --- | --- |
| O=S1(=O)N=C(OCc2ccccc2)c2ccccc2N1Cc1ccccc1 | > 10 |
| O=C1c2ccccc2N(Cc2cccc(Cl)c2)S(=O)(=O)N1Cc1ccccc1 | > 10 |
| O=C1c2ccccc2N(Cc2ccccc2Cl)S(=O)(=O)N1Cc1ccccc1 | > 10 |
| O=C1c2ccccc2N(COCc2ccccc2)S(=O)(=O)N1COCc1ccccc1 | 25 |

What follows are compounds tested on Human alphaherpesvirus 3 (assay: In vitro inhibition of Thymidine Kinase deficient Varicella Zoster Virus (YS/R) plaque formation.). Settings: not given.
Assay type: functional, organism-based
Outline: (§3)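 Confluent HEL fibroblasts infected with VZV at 20 PFU; after a 2-h adsorption, residual virus removed and cells incubated in MEM with 2% FCS containing serial 5-fold compound dilutions, in duplicate. Fixed with ethanol after 5 days at 37 °C, 5% CO2, then Giemsa-stained; plaques counted microscopically. IC50 read graphically from plaque number (% of control); mean of two independent experiments.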

| Compound | IC50 [µM] |
| --- | --- |
| O=S1(=O)N=C(OCc2ccccc2)c2ccccc2N1Cc1ccccc1 | 20 |
| O=C1c2ccccc2N(Cc2ccccc2Cl)S(=O)(=O)N1Cc1ccccc1 | > 20 |
| O=C1c2ccccc2N(COCc2ccccc2)S(=O)(=O)N1COCc1ccccc1 | 10 |

Each compound was assayed on Human alphaherpesvirus 3 (assay: In vitro inhibition of Thymidine Kinase-Varicella Zoster Virus(YS) plaque formation.). Settings: not given.
Assay type: functional, organism-based
Outline: as §3

| Compound | IC50 [µM] |
| --- | --- |
| O=S1(=O)N=C(OCc2ccccc2)c2ccccc2N1Cc1ccccc1 | > 50 |
| O=C1c2ccccc2N(Cc2cccc(Cl)c2)S(=O)(=O)N1Cc1ccccc1 | > 50 |
| O=C1c2ccccc2N(Cc2ccccc2Cl)S(=O)(=O)N1Cc1ccccc1 | > 20 |
| O=C1c2ccccc2N(COCc2ccccc2)S(=O)(=O)N1COCc1ccccc1 | > 50 |

These compounds were tested on HEL (assay: In vitro alteration in cell morphology in HEL cells.). Settings: Homo sapiens.
Assay type: functional
Outline: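 Normal HEL cells exposed to compounds and examined microscopically; minimum cytotoxic concentration is the lowest giving a detectable change in cell morphology. Duplicate assays.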

| Compound | MCC [µM] |
| --- | --- |
| O=S1(=O)N=C(OCc2ccccc2)c2ccccc2N1Cc1ccccc1 | 200 |
| O=C1c2ccccc2N(Cc2cccc(Cl)c2)S(=O)(=O)N1Cc1ccccc1 | > 5 |
| O=C1c2ccccc2N(Cc2ccccc2Cl)S(=O)(=O)N1Cc1ccccc1 | 200 |
| O=C1c2ccccc2N(COCc2ccccc2)S(=O)(=O)N1COCc1ccccc1 | 200 |
| Nc1nc2c(ncn2COC(CO)CO)c(=O)[nH]1 [GANCICLOVIR] | > 150 |

What follows are compounds tested on CCRF-CEM (assay: In vitro inhibition of CEM cell proliferation.). Settings: Homo sapiens.
Assay type: functional
Outline: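 CEM cell proliferation measured alongside the HIV assays; CC50 is the concentration reducing CEM cell proliferation by 50%.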

| Compound | CC50 [µM] |
| --- | --- |
| O=S1(=O)N=C(OCc2ccccc2)c2ccccc2N1Cc1ccccc1 | 22.2 |
| O=C1c2ccccc2N(Cc2cccc(Cl)c2)S(=O)(=O)N1Cc1ccccc1 | 21.3 |
| O=C1c2ccccc2N(Cc2ccccc2Cl)S(=O)(=O)N1Cc1ccccc1 | 27.9 |
| O=C1c2ccccc2N(COCc2ccccc2)S(=O)(=O)N1COCc1ccccc1 | 27.7 |

The compounds below were run on Human alphaherpesvirus 3 (assay: In vitro inhibition of Thymidine Kinase deficient Varicella Zoster Virus (07/1) plaque formation.). Settings: not given.
Assay type: functional, organism-based
Outline: as §3

| Compound | IC50 [µM] |
| --- | --- |
| O=S1(=O)N=C(OCc2ccccc2)c2ccccc2N1Cc1ccccc1 | > 50 |
| O=C1c2ccccc2N(Cc2cccc(Cl)c2)S(=O)(=O)N1Cc1ccccc1 | 30 |
| O=C1c2ccccc2N(Cc2ccccc2Cl)S(=O)(=O)N1Cc1ccccc1 | > 20 |
| O=C1c2ccccc2N(COCc2ccccc2)S(=O)(=O)N1COCc1ccccc1 | > 50 |

The compounds below were run on Human betaherpesvirus 5 (assay: In vitro inhibition of HCMV (Davis) plaque formation.). Settings: not given.
Assay type: functional, organism-based
Outline: (§4)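 Confluent HEL fibroblasts infected with HCMV at 100 PFU of cell-free virus; after a 2-h adsorption, residual virus removed and cells incubated in MEM with 2% FCS containing serial 5-fold compound dilutions, in duplicate. Fixed with ethanol after 7 days at 37 °C, 5% CO2, then Giemsa-stained; cytopathic effect scored microscopically. IC50 read graphically from % cytopathicity; mean of two experiments.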

| Compound | IC50 [µM] |
| --- | --- |
| O=S1(=O)N=C(OCc2ccccc2)c2ccccc2N1Cc1ccccc1 | 7 |
| O=C1c2ccccc2N(Cc2cccc(Cl)c2)S(=O)(=O)N1Cc1ccccc1 | > 5 |
| O=C1c2ccccc2N(Cc2ccccc2Cl)S(=O)(=O)N1Cc1ccccc1 | 12 |
| O=C1c2ccccc2N(COCc2ccccc2)S(=O)(=O)N1COCc1ccccc1 | 12 |

These compounds were tested on Human betaherpesvirus 5 (assay: concentration required to reduce virus HCMV (A)plaque formation by 50%). Settings: not given.
Assay type: functional, organism-based
Outline: as §1

| Compound | IC50 [µM] |
| --- | --- |
| Nc1nc2c(ncn2COC(CO)CO)c(=O)[nH]1 [GANCICLOVIR] | 6.2 |

Each compound was assayed on Human betaherpesvirus 5 (assay: concentration required to reduce virus HCMV (E)plaque formation by 50%). Settings: not given.
Assay type: functional, organism-based
Outline: as §1

| Compound | IC50 [µM] |
| --- | --- |
| Nc1nc2c(ncn2COC(CO)CO)c(=O)[nH]1 [GANCICLOVIR] | 4.1 |

What follows are compounds tested on Human betaherpesvirus 5 (assay: concentration required to reduce virus HCMV (F)plaque formation by 50%). Settings: not given.
Assay type: functional, organism-based
Outline: as §1

| Compound | IC50 [µM] |
| --- | --- |
| Nc1nc2c(ncn2COC(CO)CO)c(=O)[nH]1 [GANCICLOVIR] | 6.2 |

The compounds below were run on Human alphaherpesvirus 3 (assay: In vitro inhibition of Thymidine Kinase-Varicella-Zoster Virus(OKA) plaque formation.). Settings: Human alphaherpesvirus 3, oka.
Assay type: functional, organism-based
Outline: as §3

| Compound | IC50 [µM] |
| --- | --- |
| O=S1(=O)N=C(OCc2ccccc2)c2ccccc2N1Cc1ccccc1 | > 50 |
| O=C1c2ccccc2N(Cc2cccc(Cl)c2)S(=O)(=O)N1Cc1ccccc1 | > 50 |
| O=C1c2ccccc2N(Cc2ccccc2Cl)S(=O)(=O)N1Cc1ccccc1 | > 20 |
| O=C1c2ccccc2N(COCc2ccccc2)S(=O)(=O)N1COCc1ccccc1 | 14 |

What follows are compounds tested on Human betaherpesvirus 5 (assay: In vitro inhibition of HCMV (AD-169) plaque formation.). Settings: not given.
Assay type: functional, organism-based
Outline: as §4

| Compound | IC50 [µM] |
| --- | --- |
| O=S1(=O)N=C(OCc2ccccc2)c2ccccc2N1Cc1ccccc1 | 7 |
| O=C1c2ccccc2N(Cc2cccc(Cl)c2)S(=O)(=O)N1Cc1ccccc1 | > 5 |
| O=C1c2ccccc2N(Cc2ccccc2Cl)S(=O)(=O)N1Cc1ccccc1 | 15 |
| O=C1c2ccccc2N(COCc2ccccc2)S(=O)(=O)N1COCc1ccccc1 | 12 |
| Nc1nc2c(ncn2COC(CO)CO)c(=O)[nH]1 [GANCICLOVIR] | 3.7 |

The compounds below were run on Human betaherpesvirus 5 (assay: concentration required to reduce virus HCMV (D)plaque formation by 50%). Settings: not given.
Assay type: functional, organism-based
Outline: as §1

| Compound | IC50 [µM] |
| --- | --- |
| Nc1nc2c(ncn2COC(CO)CO)c(=O)[nH]1 [GANCICLOVIR] | 4.1 |

These compounds were tested on Human betaherpesvirus 5 (assay: concentration required to reduce virus HCMV (G)plaque formation by 50%). Settings: not given.
Assay type: functional, organism-based
Outline: as §1

| Compound | IC50 [µM] |
| --- | --- |
| Nc1nc2c(ncn2COC(CO)CO)c(=O)[nH]1 [GANCICLOVIR] | 8.2 |

These compounds were tested on Human betaherpesvirus 5 (assay: concentration required to reduce virus HCMV (B)plaque formation by 50%). Settings: not given.
Assay type: functional, organism-based
Outline: as §1

| Compound | IC50 [µM] |
| --- | --- |
| Nc1nc2c(ncn2COC(CO)CO)c(=O)[nH]1 [GANCICLOVIR] | 6.2 |

What follows are compounds tested on Human immunodeficiency virus 1 (assay: In vitro inhibition of HIV-1(IIIB) cytopathicity in CEM cells.). Settings: Human immunodeficiency virus 1, CCRF-CEM.
Assay type: functional, organism-based
Outline: as §2

| Compound | EC50 [µM] |
| --- | --- |
| O=S1(=O)N=C(OCc2ccccc2)c2ccccc2N1Cc1ccccc1 | > 10 |
| O=C1c2ccccc2N(Cc2cccc(Cl)c2)S(=O)(=O)N1Cc1ccccc1 | 5.5 |
| O=C1c2ccccc2N(Cc2ccccc2Cl)S(=O)(=O)N1Cc1ccccc1 | > 10 |
| O=C1c2ccccc2N(COCc2ccccc2)S(=O)(=O)N1COCc1ccccc1 | 25 |
